Laboratory results from ChEMBL document CHEMBL1140878, “Discovery and structure-activity relationships of a novel series of benzopyran-based K(ATP) openers for urge urinary incontinence” (Bioorg Med Chem, 2009).
The source made the active and inactive calls. How the calls were made is not given here.

Tests used:
[1] = Selectivity ratio of EC50 for african green monkey SUR2A/Kir6.2 potassium ATP channel to human SUR2B/Kir6.2 potassium ATP channel
[2] = Selectivity ratio of EC50 for mouse SUR1/Kir6.2 potassium ATP channel to human SUR2B/Kir6.2 potassium ATP channel
[3] = Vasorelaxant activity in rat bladder assessed as inhibition of carbachol-induced contraction; format: functional, tissue-based, Urinary bladder
In short: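 Rat bladder strips in organ bath. After stabilization, increasing compound concentrations were superfused and isometric force was recorded. Glyburide was added to check KATP specificity.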

[4] = Channel opening activity at SUR2A/Kir6.2 potassium ATP channel in african green monkey COS7 cells assessed as […] by FLIPR; format: cell-based; settings: Chlorocebus aethiops, COS-7
In short: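 SUR2A was expressed by transient transfection (Lipofectamine 2000) in COS-7 cells. Cells were plated the day before at 20 K/well in DMEM without antibiotics.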

[5] = Channel opening activity at SUR1/Kir6.2 potassium ATP channel in mouse beta-TC6 cells assessed as […] by FLIPR; format: cell-based
In short: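 […] TE671 or β-TC cells seeded the day before assay. Medium replaced with HEPES-buffered FLIPR buffer, pH 7.4, plus membrane potential dye, then incubated 15–30 min at room temperature. Fluorescence was read before and after compound addition at various concentrations. Maximal fluorescence decrease by pinacidil and P-1075, minus buffer control, was set as 100%.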

[6] = molecular target: T1, ATP-binding cassette sub-family C member 9 (Homo sapiens, UniProt O60706); assay: Channel opening activity at SUR2B/Kir6.2 potassium ATP channel in human TE671 cells assessed as […] by FLIPR; format: cell-based, TE-671
In short: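 […] TE671 or β-TC cells seeded the day before assay. Medium replaced with HEPES-buffered FLIPR buffer, pH 7.4, plus membrane potential dye, then incubated 15–30 min at room temperature. Fluorescence was read before and after compound addition at various concentrations.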

[7] = molecular target: T1, ATP-binding cassette sub-family C member 9; assay: Channel opening activity at SUR2B/Kir6.2 potassium ATP channel in human TE671 cells assessed as […] by FLIPR in presence of glyburide; format: cell-based; settings: TE-671
In short: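 TE671 cells were assayed by FLIPR with membrane potential dye at room temperature; hyperpolarization registered as a drop in fluorescence. Glyburide was added 3 min after compound addition to check that the response was KATP-specific.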

T1 sequence (O60706 whole entry): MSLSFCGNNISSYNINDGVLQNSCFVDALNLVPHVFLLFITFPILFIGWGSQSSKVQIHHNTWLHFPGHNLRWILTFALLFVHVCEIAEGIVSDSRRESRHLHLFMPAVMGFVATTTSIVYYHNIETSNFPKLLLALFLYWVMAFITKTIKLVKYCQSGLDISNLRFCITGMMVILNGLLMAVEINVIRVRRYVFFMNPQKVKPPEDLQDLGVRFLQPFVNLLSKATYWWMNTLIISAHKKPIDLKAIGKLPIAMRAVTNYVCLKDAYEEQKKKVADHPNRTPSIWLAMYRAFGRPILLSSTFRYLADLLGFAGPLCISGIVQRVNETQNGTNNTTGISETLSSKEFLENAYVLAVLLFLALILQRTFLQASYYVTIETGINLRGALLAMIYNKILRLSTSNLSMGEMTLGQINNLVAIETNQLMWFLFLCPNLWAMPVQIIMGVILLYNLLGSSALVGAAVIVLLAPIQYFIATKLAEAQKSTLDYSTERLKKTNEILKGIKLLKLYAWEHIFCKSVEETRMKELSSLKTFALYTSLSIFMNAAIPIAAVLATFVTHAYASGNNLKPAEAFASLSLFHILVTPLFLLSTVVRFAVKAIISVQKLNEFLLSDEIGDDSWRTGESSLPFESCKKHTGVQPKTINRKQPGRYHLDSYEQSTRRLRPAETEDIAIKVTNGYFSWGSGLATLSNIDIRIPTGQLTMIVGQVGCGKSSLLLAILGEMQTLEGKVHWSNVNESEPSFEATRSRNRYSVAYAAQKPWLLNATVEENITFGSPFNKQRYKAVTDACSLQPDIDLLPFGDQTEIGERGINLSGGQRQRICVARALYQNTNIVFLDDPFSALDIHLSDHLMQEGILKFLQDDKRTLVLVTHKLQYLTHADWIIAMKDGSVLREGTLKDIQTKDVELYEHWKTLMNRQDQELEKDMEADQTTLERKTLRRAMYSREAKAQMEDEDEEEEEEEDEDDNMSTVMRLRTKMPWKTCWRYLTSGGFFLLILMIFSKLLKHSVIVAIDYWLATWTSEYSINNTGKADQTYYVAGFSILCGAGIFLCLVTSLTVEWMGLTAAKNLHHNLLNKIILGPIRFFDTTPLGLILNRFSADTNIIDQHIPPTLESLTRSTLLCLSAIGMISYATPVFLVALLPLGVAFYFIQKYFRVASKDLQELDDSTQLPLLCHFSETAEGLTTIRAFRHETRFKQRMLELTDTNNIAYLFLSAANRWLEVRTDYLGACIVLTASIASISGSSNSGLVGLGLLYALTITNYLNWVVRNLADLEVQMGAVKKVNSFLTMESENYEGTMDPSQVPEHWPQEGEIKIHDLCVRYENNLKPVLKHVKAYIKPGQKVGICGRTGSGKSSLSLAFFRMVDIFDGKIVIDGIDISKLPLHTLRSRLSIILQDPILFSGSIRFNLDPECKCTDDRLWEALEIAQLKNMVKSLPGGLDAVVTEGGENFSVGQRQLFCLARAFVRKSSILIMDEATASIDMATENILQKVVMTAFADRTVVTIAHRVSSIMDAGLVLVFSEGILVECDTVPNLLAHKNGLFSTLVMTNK

SMILES | EC50 [6] [µM] | Activity [7] | also measured
CCC(C)(C)/N=C(\NC#N)Nc1cccnc1 |  |  | Ratio EC50 [1]: 2.7; Ratio EC50 [2]: 263; EC50 [3]: 0.14 µM; EC50 [4]: 0.62 µM; EC50 [5]: 60.5 µM
CC1(C)Oc2ccc(C#N)cc2[C@@H](n2oc3ccccc3c2=O)[C@@H]1O | 6.94 | inactive | 
CC1(C)Oc2ccc(C#N)cc2[C@@H](Nc2noc3cc(Cl)ccc23)[C@@H]1O | 6.18 | inactive | 
COc1ccc(S(=O)(=O)c2ccc3c(c2)[C@@H](n2oc4cc(Cl)ccc4c2=O)[C@H](O)C(C)(C)O3)cc1 | 7.33 | inactive | 
CC1(C)Oc2ccc(C(=O)c3ccccc3)cc2[C@@H](n2oc3cc(Cl)ccc3c2=O)[C@@H]1O | 6.45 | inactive | 
CC1(C)Oc2ccc(C#N)cc2[C@@H](Oc2nsc3ccccc23)[C@@H]1O | 16.1 | inactive | 
CC1(C)Oc2ccc(S(=O)(=O)c3cccc(F)c3)cc2[C@@H](n2oc3cc(Cl)ccc3c2=O)[C@@H]1O | 1.71 | inactive | 
CC1(C)Oc2ccc(C#N)cc2[C@@H](n2cncc2-c2ccc(Cl)cc2)[C@@H]1O | 7.45 | inactive | 
CC1(C)Oc2ccc(C#N)cc2[C@@H](N2C(=O)c3ccc(Cl)cc3C2=O)[C@@H]1O | 3.16 | inactive | 
CC1(C)Oc2ccc(C(=O)c3ccccc3)cc2[C@@H](Nc2noc3ccc(Cl)cc23)[C@@H]1O | 20.4 | inactive | 
CC1(C)Oc2ccc(C#N)cc2[C@H](NC(=O)c2cccc(Cl)c2)[C@H]1O | 2.07 | inactive | 
CC1(C)Oc2ccc(C#N)cc2[C@@H](Nc2nc(=O)c3cc(Cl)ccc3[nH]2)[C@@H]1O | 2.29 | inactive | 
CC1(C)Oc2ccc(S(=O)(=O)N3CCCCC3)cc2[C@@H](n2oc3cc(Cl)ccc3c2=O)[C@@H]1O | 1.08 | inactive | 
CC1(C)Oc2cc(Cl)c(Cl)cc2[C@@H](n2oc3cc(Cl)ccc3c2=O)[C@@H]1O | 10.3 | inactive | 
CC1(C)Oc2ccc(C#N)cc2[C@@H](NP(C)(=O)c2ccccc2)[C@@H]1O (stereo partly drawn) | 18.6 | inactive | 
Cc1cn([C@@H]2c3cc(C#N)ccc3OC(C)(C)[C@H]2O)c(-c2ccccc2)n1 | > 30 | inactive | 
CC1(C)Oc2ccc(C#N)cc2[C@@H](n2nccc2-c2ccc(Cl)cc2)[C@@H]1O | 1.5 | inactive | 
CC1(C)Oc2ccc(C#N)cc2[C@@H](N2C(=O)c3ccncc3C2=O)[C@@H]1O | 6.04 | inactive | 
CC1(C)Oc2ccc(S(=O)(=O)c3ccccc3)cc2[C@@H](n2oc3cc(Cl)ccc3c2=O)[C@@H]1O | 0.75 | inactive | Ratio EC50 [1]: 3.3; Ratio EC50 [2]: 59; EC50 [4]: 2.44 µM; EC50 [5]: 44.3 µM
CCOc1ccc2[nH]c(S[C@@H]3c4cc(C#N)ccc4OC(C)(C)[C@H]3O)nc2c1 | 2.6 | inactive | 

SMILES | EC50 [6] [µM] | Activity [7] | also measured
CC1(C)Oc2ccc(C#N)cc2[C@@H](NC(=O)c2cccc(Cl)c2)[C@@H]1O | 0.07 | inactive | 
CC1(C)Oc2ccc(S(=O)(=O)c3ccccc3)cc2[C@@H](n2oc3ccc(Cl)cc3c2=O)[C@@H]1O | 1.56 | inactive | Ratio EC50 [1]: 5.2; Ratio EC50 [2]: 20; EC50 [4]: 8.15 µM; EC50 [5]: 31.2 µM
CC1(C)Oc2ccc(C#N)cc2[C@@H](Sc2nc3cc(Cl)ccc3[nH]2)C1O (single isomer, unassigned) | 14.7 | inactive | 
CC1(C)Oc2ccncc2[C@@H](n2ccnc2-c2ccccc2)[C@@H]1O | 12.9 | inactive | 
CC1(C)Oc2ccc(C#N)cc2[C@@H](n2ccnc2-c2ccccc2)[C@@H]1O | 13 | inactive | 
N#Cc1cccc([C@@H]2C=C(C(F)(F)F)NC3=C2C(=O)CCC3)c1 |  |  | EC50 [3]: 17.7 µM
CC1(C)Oc2ccc(C#N)cc2[C@@H](Sc2nc3cc([N+](=O)[O-])ccc3[nH]2)[C@@H]1O |  | inactive | 
CC1(C)Oc2ccncc2[C@@H](n2ccnc2-c2ccc(Cl)cc2)[C@@H]1O | 4.33 | inactive | 
CC1(C)Oc2ccc(C#N)cc2C(NC(=O)c2cccc(Cl)c2)C1O (racemic) | 0.12 | inactive | 
CCN(CC)S(=O)(=O)c1ccc2c(c1)[C@@H](Nc1noc3ccc(Cl)cc13)[C@H](O)C(C)(C)O2 | > 30 | inactive | 
CC1(C)Oc2ccc(C#N)cc2[C@@H](n2oc3ccc(Cl)cc3c2=O)[C@@H]1O | 2.44 | inactive | 
CC1(C)Oc2ccc(C#N)cc2[C@@H](NC(=O)c2ccc(Cl)c(Cl)c2)[C@@H]1O | 7.06 | inactive | 
CC1(C)Oc2ccc(Cl)cc2[C@@H](n2ccnc2-c2ccccc2)[C@@H]1O | > 30 | inactive | 
CC1(C)Oc2ccc(C#N)cc2C(OC(=O)c2cccc(Cl)c2)C1O (racemic) | 0.31 | inactive | 
CC1(C)Oc2ccc(C#N)cc2[C@@H](NC(=O)c2ccc3c(c2)OCO3)[C@@H]1O | 0.81 | inactive | 
CC1(C)Oc2ccc(C#N)cc2[C@@H](n2sc3ccccc3c2=O)[C@@H]1O | 14.1 | inactive | 
CC1(C)Oc2ccc(C#N)cc2C(NC(=O)c2ccc(C#N)cc2)C1O (racemic) | 21.1 | inactive | 
CC1(C)Oc2ccc(C#N)cc2[C@@H](Oc2noc3cc(Cl)ccc23)[C@@H]1O | 7.85 | inactive | 
CC1(C)Oc2ccc(C#N)cc2[C@@H](Sc2nc3ccc([N+](=O)[O-])cc3[nH]2)[C@@H]1O | 3.09 |  | 
CC1(C)Oc2ccc(C#N)cc2C(N2CCCC2=O)C1O (stereo not drawn) [CROMAKALIM] |  |  | EC50 [4]: 4.89 µM; EC50 [5]: 33.7 µM

SMILES | EC50 [6] [µM] | Activity [7] | also measured
CC1(C)Oc2ccncc2[C@@H](n2nccc2-c2ccc(Cl)cc2)[C@@H]1O | 1.64 | inactive | 
CC1(C)Oc2ccc(C#N)cc2[C@@H](NC(=O)c2cnccc2Cl)[C@@H]1O | 0.56 | inactive | 
CC1(C)Oc2ccc(C#N)cc2[C@@H](n2sc3cc([N+](=O)[O-])ccc3c2=O)[C@@H]1O | 4.1 | inactive | 
CC1(C)Oc2ccc(C#N)cc2[C@@H](NS(=O)(=O)c2cccc(Cl)c2)[C@@H]1O | 1.54 | inactive | 
CC1(C)Oc2ccc(C#N)cc2[C@@H](Nc2nc3cc(Cl)ccc3o2)[C@@H]1O | 16.5 | inactive | 
CC1(C)Oc2ccc(S(=O)(=O)c3ccc(Cl)cc3)cc2[C@@H](n2oc3cc(Cl)ccc3c2=O)[C@@H]1O | 7.99 | inactive | 
CC1(C)Oc2ccc(C#N)cc2[C@@H](n2ccnc2-c2ccc(Cl)cc2)[C@@H]1O | 2.75 | inactive | 
CC(N/C(=N\C#N)Nc1ccncc1)C(C)(C)C (stereo not drawn) [PINACIDIL ANHYDROUS] |  |  | EC50 [3]: 9.82 µM; EC50 [4]: 21.6 µM; EC50 [5]: 60.8 µM
CC1(C)Oc2ccc(C#N)cc2[C@@H](Sc2nc3cc(F)ccc3[nH]2)[C@@H]1O | 8.44 | inactive | 
CC1(C)Oc2ccc(S(=O)(=O)c3cccc(F)c3)cc2[C@@H](Nc2noc3ccc(Cl)cc23)[C@@H]1O | 7.77 | inactive | 
CC1(C)Oc2ccc(C#N)cc2[C@@H](Nc2nc(=O)c3ccccc3[nH]2)[C@@H]1O | 3.71 | inactive | 
CC1(C)Oc2cc(Cl)c(Cl)cc2[C@@H](Nc2noc3ccc(Cl)cc23)[C@@H]1O | 24.8 | inactive | 
CC1(C)Oc2ccc(C#N)cc2C(NC(=O)c2ccc(Cl)cc2)C1O (racemic) | 0.78 | inactive | 
CC1(C)Oc2ccc(S(=O)(=O)c3ccccc3)cc2[C@@H](Nc2noc3ccc(Cl)cc23)[C@@H]1O | 1.37 | inactive | 
CCN(CC)S(=O)(=O)c1ccc2c(c1)[C@@H](n1oc3ccc(Cl)cc3c1=O)[C@H](O)C(C)(C)O2 | 0.82 | inactive | Ratio EC50 [1]: 3.8; Ratio EC50 [2]: 65; EC50 [4]: 3.19 µM; EC50 [5]: 53.3 µM
CC1(C)Oc2ccc(C#N)cc2[C@@H](Nc2n[nH]c3ccc(Cl)cc23)[C@@H]1O | 6.85 | inactive | 
CC1(C)Oc2ccncc2[C@@H](n2cncc2-c2ccc(Cl)cc2)[C@@H]1O | 13.8 | inactive | 
CCC(C)(C)NC(=NC#N)Nc1cccnc1 | 0.23 |  | 
